The viability is a read-out of living cells in per cent, often relative to untreated cells. By inhibition is commonly meant the relative decrease from the control value, in per cent.

Several values for one entry are separate records, joined by “and”; a condition that tells them apart may be missing. Equal values may be shown once. Activity calls are given as the source filed them.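 How the source made its calls, unless noted: active means viability at or below 30% in both replicate assays; inconclusive means viability at or below 30% in just one of the two assays; inactive means the rest.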

Test [1] can be described thus: Her2 expression decrease, cell viability multiplex – SKBR3 breast tumor cells, AlphaScreen, ATP viability, primary screen (AID 461;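 active means Her2 level under about 52% in both replicate screens, with viability over 70% of control, limit read from the data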;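 on Her2 level: lower value means less Her2 protein in the cells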;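 on viability: percent of carrier control wells set as 100% viability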). Particulars: SKBR3 Her2 protein level, 18-24 h, measured here: SKBR3 viability, ATP luminescence, at 10 µM. (Bead proximity is the source of the signal in Alpha formats.)
Test [2] concerns the target Receptor tyrosine-protein kinase erbB-2 (Homo sapiens) (UniProt P04626). Described as above. As to conditions: 18-24 h, at 10 µM, stronger effect = lower value.
A short description of test [3]: reduced viability of SK-BR-3 breast cancer cells – cell-based, 24 h, human, pilot screen (AID 572;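 active means viability at or below 10% of carrier control in both of two separate runs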;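 further: compound exposure lasted between 18 and 24 h rather than exactly 24 h; 100% = carrier-treated control wells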). As to conditions: SK-BR-3 viability, CellTiter-Glo luminescence, at 10 µM, stronger effect = lower value.
A short description of test [4]: HUVEC growth inhibition – cell-based, human, primary screen (AID 575).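 Further: 100% = median of untreated cell wells with 0.1% DMSO on each plate.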 As to conditions: HUVEC proliferation, CellTiter-Glo luminescence, 72 h; at 10 µM; stronger effect = lower value. The procedure, abridged:
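Test system – primary HUVEC, no more than 12 passages · Dosing – one dose, 10 µM final, 0.1% DMSO · Times – 72 h treatment at 37 °C · Measured by – ATP-based CellTiter-Glo luminescent read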
(ATP-based viability assays read luminescence as a measure of living cells.)

Test [5] in a line: H69AR cell proliferation blockers – human, duplicate replicates, primary screen (AID 580;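 active means viability at or under a set limit in both replicates, limit being median viability minus 3 SD, cut at about 48% in these data, passing the limit was not always enough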;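 further: 100% = mean luminescence of untreated wells and 0% = no signal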). As to conditions: H69AR lung tumor cells viability, ATP luminescence, 72 h; at 10 µM; stronger effect = lower value.
Test [6] in a line: MRP1 drug-resistance reversers in H69AR cells – cell-based, doxorubicin co-treatment, pilot screen (AID 601;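 active means viability loss from added drug above about 55%, and viability with drug at most 40%, in both replicates, limit read from the data, passing the limit was not always enough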). Particulars: CellTiter-Glo, 72 h, at 10 µM; for differential viability (reversal): stronger effect = higher value.
Test [7] in a line: yeast transport mutant growth inhibition pilot in 384-well plates, post-Golgi transport modulator project (AID 636; in the data active means inhibition above about 31%). Particulars: absorbance 615 nm, about 18 h, stronger effect = higher value.
Test [8] can be described thus: growth suppression of yeast trafficking mutant, preliminary HTS, modulators of trafficking downstream of Golgi apparatus project, 1536-format plate, OD 615 nm (AID 637; in the data active means inhibition above about 30%). As to conditions: yeast transport mutant growth, absorbance 615 nm, 18 h; stronger effect = higher value.
Where [9] appears, read: H69AR cells + 2 uM doxorubicin, measured here: viability with 2 uM doxorubicin, stronger effect = lower value.
The mark [10] stands for this setting: H69AR cells, compound alone cytotoxicity.

Sequence of Receptor tyrosine-protein kinase erbB-2 (Homo sapiens) (P04626 whole entry, looked up): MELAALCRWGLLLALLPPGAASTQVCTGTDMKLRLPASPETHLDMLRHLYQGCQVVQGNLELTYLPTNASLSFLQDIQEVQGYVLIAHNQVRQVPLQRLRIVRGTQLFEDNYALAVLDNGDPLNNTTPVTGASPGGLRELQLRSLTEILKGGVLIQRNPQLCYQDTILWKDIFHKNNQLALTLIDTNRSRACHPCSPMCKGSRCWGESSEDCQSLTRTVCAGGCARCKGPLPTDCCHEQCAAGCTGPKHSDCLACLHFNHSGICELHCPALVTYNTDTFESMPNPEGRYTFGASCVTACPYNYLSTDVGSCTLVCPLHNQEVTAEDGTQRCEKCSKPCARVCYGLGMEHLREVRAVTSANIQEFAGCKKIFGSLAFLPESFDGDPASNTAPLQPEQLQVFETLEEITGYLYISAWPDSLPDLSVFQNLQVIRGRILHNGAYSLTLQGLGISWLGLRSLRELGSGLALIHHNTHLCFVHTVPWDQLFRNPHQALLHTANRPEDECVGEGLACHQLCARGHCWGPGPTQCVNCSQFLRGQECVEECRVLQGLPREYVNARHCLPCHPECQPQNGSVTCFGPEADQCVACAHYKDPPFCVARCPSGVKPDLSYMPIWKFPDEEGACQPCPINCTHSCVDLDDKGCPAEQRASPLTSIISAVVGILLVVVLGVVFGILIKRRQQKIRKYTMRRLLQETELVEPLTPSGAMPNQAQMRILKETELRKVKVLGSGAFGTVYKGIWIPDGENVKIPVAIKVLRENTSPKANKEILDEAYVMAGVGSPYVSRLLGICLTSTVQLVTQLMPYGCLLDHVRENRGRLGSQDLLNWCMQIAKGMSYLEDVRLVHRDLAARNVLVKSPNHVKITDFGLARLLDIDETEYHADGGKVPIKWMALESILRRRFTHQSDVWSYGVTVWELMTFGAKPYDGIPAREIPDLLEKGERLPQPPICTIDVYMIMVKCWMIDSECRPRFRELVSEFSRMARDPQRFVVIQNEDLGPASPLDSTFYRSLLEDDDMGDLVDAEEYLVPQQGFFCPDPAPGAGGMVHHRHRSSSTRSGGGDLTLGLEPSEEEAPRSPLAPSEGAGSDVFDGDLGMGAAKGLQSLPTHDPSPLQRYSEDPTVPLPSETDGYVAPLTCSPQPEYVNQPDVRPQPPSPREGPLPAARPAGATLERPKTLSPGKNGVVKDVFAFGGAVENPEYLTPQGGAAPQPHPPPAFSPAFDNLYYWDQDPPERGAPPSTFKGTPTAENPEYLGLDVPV

Turning to `O=C(NC1CC1)C1CCN(c2ccc(S(=O)(=O)N3CCOCC3)cc2)CC1`, the viability is 92.5% in test [1]; 92.5% (inactive) in test [3]; 83% (inactive) in test [4]; 94.7% (inactive) in test [5]; 77.7% in test [6] (setting [9]); 94.7% in test [6] (setting [10]). In addition, the Her2 level in test [2] was 138% (inactive). In addition, the differential viability (reversal) in test [6] (H69AR cells + 2 uM doxorubicin) was 17.1% (inactive). Further, the figures for the inhibition in test [7] and in test [8] were -0.13% (inactive) and -10% (inactive), respectively.

For `O=S(=O)(NCCCCCNS(=O)(=O)c1ccccc1)c1ccccc1`, the viability is 92.5% in test [1]; 92.5% (inactive) in test [3]; 112% (inactive) in test [4]; 93.2% (inactive) in test [5]; 107% in test [6] (setting [9]); 93.2% in test [6] (setting [10]). Also, the Her2 level in test [2] was 90.5% (inactive). For the same compound, the differential viability (reversal) in test [6] (H69AR cells + 2 uM doxorubicin) was -13.4% (inactive). Further, the results for the inhibition in test [7] and in test [8] were -4% (inactive) and -3.39% (inactive), respectively.

Turning to `COc1cc2c(cc1OC)-c1cc(Nc3ccc4c(c3)OCCO4)nc(=O)n1CC2`, the viability in test [1] was 91.5%; in test [3], 91.5% (inactive); in test [4] it was 63.2% (inactive); in test [5], 71.2% (inactive); in test [6] (setting [9]) it was 78.1%; in test [6] (setting [10]), 71.2%. Further, the Her2 level in test [2] is 82.5% (inactive). Moreover, in test [6] (H69AR cells + 2 uM doxorubicin), the differential viability (reversal) was -6.86% (inactive). Also, the inhibition in test [7] was -0.91% (inactive); in test [8] it was -4.17% (inactive).

On to `COC(=O)CSc1nc(C)c(C(C)=O)cc1C#N`, for which the viability in test [1] is 92%; in test [3], 92% (inactive); in test [4], 111% (inactive); in test [5], 90.1% (inactive); in test [6] (setting [9]), 80.4%; in test [6] (setting [10]), 90.1%. In addition, the Her2 level in test [2] was 90.5% (inactive). For the same compound, the differential viability (reversal) in test [6] (H69AR cells + 2 uM doxorubicin) was 9.68% (inactive). Besides, the inhibition in test [7] was -0.93% (inactive); in test [8], -0.65% (inactive).

As for `Cc1cc(C)n(S(=O)(=O)Cc2ccccc2)n1`, the viability in test [1] was 102%; in test [3] it was 102% (inactive); in test [4] it was 97.4% (inactive); in test [5] it was 92.2% (inactive); in test [6] (setting [9]), 92.4%; in test [6] (setting [10]) it was 92.2%. Moreover, the Her2 level in test [2] was 135% (inactive). In addition, the differential viability (reversal) in test [6] (H69AR cells + 2 uM doxorubicin) was -0.205% (inactive). For the same compound, the inhibition in test [7] is -6.32% (inactive); in test [8], 4.59% (inactive).

Regarding `COc1ccccc1NC(=O)C1=C(C)Nc2nc(CCCO)nn2C1c1cccnc1` (stereo not given), the viability was 132% in test [1]; 132% (inactive) in test [3]; 95.7% (inactive) in test [4]; 96.2% (inactive) in test [5]; 85.2% in test [6] (setting [9]); 96.2% in test [6] (setting [10]). Moreover, the Her2 level in test [2] was 94.5% (inactive). Further, the differential viability (reversal) in test [6] (H69AR cells + 2 uM doxorubicin) is 11% (inactive). Moreover, the inhibition in test [7] was -6.36% (inactive); in test [8] it was -3.81% (inactive).

As for `O=C(NCc1nnc(SCC(=O)N2CCCCCC2)o1)c1ccco1`, the viability in test [1] is 104%; in test [3], 104% (inactive); in test [4], 101% (inactive); in test [5], 111% (inactive); in test [6] (setting [9]), 92.8%; in test [6] (setting [10]), 111%. For the same compound, the Her2 level in test [2] was 100% (inactive). Further, the differential viability (reversal) in test [6] (H69AR cells + 2 uM doxorubicin) was 18.3% (inactive). Moreover, the figures for the inhibition in test [7] and in test [8] were -4.27% (inactive) and -0.48% (inactive), respectively.

Turning to `CCOC(=O)c1ccc(Oc2nc(SC)nc(N(C)C)n2)cc1`, the viability in test [1] was 73.5%; in test [3], 73.5% (inactive); in test [4], 85% (inactive); in test [5], 107% (inactive); in test [6] (setting [9]), 105%; in test [6] (setting [10]), 107%. In addition, in test [2], the Her2 level was 100% (inactive). Moreover, the differential viability (reversal) in test [6] (H69AR cells + 2 uM doxorubicin) is 2.66% (inactive). For the same compound, the inhibition in test [7] is -1.54% (inactive); in test [8], -8.17% (inactive).

With `CCOC(=O)N1CCN(C(=O)CCc2c(C)nc3c(c(C)nn3-c3ccc(C)c(C)c3)c2C)CC1`, the viability in test [1] was 92%; in test [3] it was 92% (inactive); in test [4] it was 82% (inactive); in test [5] it was 86.2% (inactive); in test [6] (setting [9]), 80%; in test [6] (setting [10]), 86.2%. In test [2], the Her2 level was 88.5% (inactive). Moreover, the differential viability (reversal) in test [6] (H69AR cells + 2 uM doxorubicin) was 6.21% (inactive). Besides, the figures for the inhibition in test [7] and in test [8] were -1.71% (inactive) and -7.64% (inactive), respectively.

As to `CCOC(=O)N1CCN(S(=O)(=O)c2cc(Cl)ccc2Cl)CC1`, the viability in test [1] is 106%; in test [3] it was 106% (inactive); in test [4], 90.7% (inactive); in test [5], 85% (inactive); in test [6] (setting [9]), 83%; in test [6] (setting [10]), 85%. For the same compound, the Her2 level in test [2] is 94.5% (inactive). The differential viability (reversal) in test [6] (H69AR cells + 2 uM doxorubicin) is 2.05% (inactive). Further, the inhibition in test [7] was -3.38% (inactive); in test [8] it was -0.32% (inactive).

Consider `C[C@]12CCC(=O)C=C1CC[C@@H]1[C@@H]2[C@@H](O)C[C@@]2(C)[C@H]1CC[C@]2(O)C(=O)COC(=O)CCC(=O)O`, for which the viability is 95% in test [1]; 95% (inactive) and 100% (inactive) in test [3]; 81.3% (inactive) and 75% (inactive) in test [4]; 111% (inactive) and 103% (inactive) in test [5]; 101% and 103% in test [6] (setting [9]); 111% and 103% in test [6] (setting [10]). The Her2 level in test [2] was 120% (inactive). In test [6] (H69AR cells + 2 uM doxorubicin), the differential viability (reversal) is 9.53% (inactive) and -0.58% (inactive). Moreover, the results for the inhibition in test [7] and in test [8] were -3.38% (inactive) and 6.33% (inactive), respectively.

Regarding `CC(C(=O)Nc1ccccc1-c1ccccc1)N1CCN(C(=O)c2ccco2)CC1` (stereo not given), the viability in test [1] is 91.5%; in test [3], 91.5% (inactive); in test [4], 96.2% (inactive); in test [5], 74.1% (inactive); in test [6] (setting [9]), 65.8%; in test [6] (setting [10]) it was 74.1%. The Her2 level in test [2] was 95% (inactive). For the same compound, the differential viability (reversal) in test [6] (H69AR cells + 2 uM doxorubicin) was 8.3% (inactive). The inhibition in test [7] is -6.18% (inactive); in test [8], 0.32% (inactive).

Regarding `CCOC(=O)C1CCN(C(=O)c2ccc(Cl)c(Cl)c2)CC1`, the viability in test [1] was 75.5%; in test [3], 75.5% (inactive); in test [4], 94.3% (inactive); in test [5] it was 102% (inactive); in test [6] (setting [9]), 96.3%; in test [6] (setting [10]) it was 102%. In test [2], the Her2 level was 105% (inactive). In test [6] (H69AR cells + 2 uM doxorubicin), the differential viability (reversal) is 5.88% (inactive). Also, the results for the inhibition in test [7] and in test [8] were 3.65% (inactive) and -2.3% (inactive), respectively.

For the compound `CC(C)c1nnc(SCC(=O)NCc2ccco2)n1C`, the viability was 105% in test [1]; 105% (inactive) in test [3]; 94.7% (inactive) in test [4]; 79.6% (inactive) in test [5]; 85.2% in test [6] (setting [9]); 79.6% in test [6] (setting [10]). For the same compound, in test [2], the Her2 level is 91% (inactive). Moreover, in test [6] (H69AR cells + 2 uM doxorubicin), the differential viability (reversal) is -5.55% (inactive). The results for the inhibition in test [7] and in test [8] were -0.14% (inactive) and 4.76% (inactive), respectively.

For `Cc1cccc(N2C(=O)CC(N3CCN(C(=O)c4ccccc4)CC3)C2=O)c1` (stereo not given), the viability in test [1] is 114%; in test [3], 114% (inactive); in test [4] it was 90.8% (inactive); in test [5] it was 96.3% (inactive); in test [6] (setting [9]) it was 83.6%; in test [6] (setting [10]) it was 96.3%. The Her2 level in test [2] is 104% (inactive). For the same compound, the differential viability (reversal) in test [6] (H69AR cells + 2 uM doxorubicin) is 12.7% (inactive). Also, the inhibition is -5.32% (inactive) in test [7] and 2.13% (inactive) in test [8].
